The entries come from a sample that favours hits as a whole.
Fibroblast inh: blocks proliferation of human lung fibroblasts | LL 47 human lung fibroblast viability, ATP luminescence; active compounds read low | viability, % at 10 µM | hit rate 1.1% among 85,000 | AID 719;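 active means viability at or below 50% in the single dose screen; inactive means viability above 50%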;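 further: compound exposure lasted 72 h before the ATP readout; 100% = median luminescence of untreated cell-only wells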
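Test system: LL 47 human lung fibroblasts / Incubation: 72 h compound exposure at 37 °C after overnight plating / Technique: luminescent ATP detection, CellTiter-Glo / Compound dosing: 0.1% DMSO in all compound wells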
HCT116 PTEN-null: PTEN-deleted cell growth suppression. HCT116 PTEN-null viability, CellTiter-Glo, 60 h; active compounds read low. viability, % at 10 µM. hit rate 1.2% among 140,000;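 active means viability at or below a set limit, 4 SD under the median of all tested compounds, cut at about 3.7% in these data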;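 further: PTEN knockout HCT116 line with beta catenin targeted HCT116 as companion control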
HCT116 bCat-KO: beta-catenin-lacking colon tumor cell growth suppression; HCT116 beta-catenin knockout viability, CellTiter-Glo, 60 h; active compounds read low; viability, % at 10 µM; hit rate 1.5% among 140,000; AID 818;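 active means viability at or under a set limit, the compound median less 4 SD, cut at about 6% in these data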;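 further: 0% = Hyamine 1622 control at 20 µM and 100% = untreated cell control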
HUVEC inhibit: inhibitors of human endothelial cell proliferation. HUVEC proliferation, CellTiter-Glo luminescence, 72 h; active compounds read low. viability, % at 10 µM (by protocol). hit rate 1.1% among 86,000. AID 648;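 active means viability at or below 30%; inactive means viability above 30%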;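 further: 100% = median luminescence of DMSO-only cell control wells on each plate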
H69AR inhibit: blocks growth of human H69AR lung tumor cells | H69AR lung tumor viability, ATP luminescence, 72 h; active compounds read low | viability, % at 10 µM | hit rate 6% among 85,000;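 active means viability at or below 40%; inactive means viability above 40%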;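 further: multidrug resistant small cell line overexpressing MRP-1 efflux transporter; 100% = mean luminescence of untreated control wells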
* hit, by the source's call.

`COCCn1nnnc1C(C(C)C)N(Cc1cccnc1)Cc1cc2cc(OC)ccc2[nH]c1=O` (configuration not stated) gave Fibroblast inh 104, HCT116 PTEN-null 93, HCT116 bCat-KO 89, HUVEC inhibit 83 and H69AR inhibit 91.
For N=c1c(C(=O)NCc2ccccc2)cc2c(=O)n3ccccc3nc2n1Cc1ccco1 the results were Fibroblast inh 81, HCT116 PTEN-null 16, HCT116 bCat-KO 11, HUVEC inhibit 78 and H69AR inhibit 39*.
`O=C(Nc1ccccc1C(=O)Nc1ccc2c(c1)OCO2)c1ccco1` gave Fibroblast inh 90, HCT116 PTEN-null 92, HCT116 bCat-KO 96, HUVEC inhibit 77 and H69AR inhibit 34*.
Screening CC1(C)SC(=S)N(/N=C/c2ccccc2)C1N(O)C(=O)Nc1ccc([N+](=O)[O-])cc1 (configuration not stated) returned Fibroblast inh 86, HCT116 PTEN-null 49, HCT116 bCat-KO 61, HUVEC inhibit 86 and H69AR inhibit 37*.
COc1cccc(-c2nc(-c3ccccc3)no2)c1 was read as Fibroblast inh 93, HCT116 PTEN-null 74, HCT116 bCat-KO 73, HUVEC inhibit 97 and H69AR inhibit 66.
For Cc1nc2ccc(Cl)cc2nc(C)/c1=N\O the results were Fibroblast inh 91, HCT116 PTEN-null 100, HCT116 bCat-KO 98, HUVEC inhibit 87 and H69AR inhibit 5.6*.
`CCN(CC)S(=O)(=O)c1cccc(C(=O)NC(Cc2c[nH]c3ccccc23)c2nnc3n2CCC3)c1` (configuration not stated) gave HCT116 PTEN-null 94 and HCT116 bCat-KO 79.
CCN1CCN(C(=S)Nc2cccc([N+](=O)[O-])c2)CC1 was read as HCT116 PTEN-null 88 and HCT116 bCat-KO 90.
`COc1ccc(/C=N/Nc2ccc([N+](=O)[O-])cc2)cc1Cn1cc([N+](=O)[O-])cn1` gave Fibroblast inh 92, HCT116 PTEN-null 93, HCT116 bCat-KO 89, HUVEC inhibit 48 and H69AR inhibit 14*.
`Cc1ccc(-n2nc(C)c3c(C)c(CCC(=O)NC(C)c4ccccc4)c(C)nc32)cc1` (configuration not stated) gave Fibroblast inh 73, HCT116 PTEN-null 54, HCT116 bCat-KO 42, HUVEC inhibit 59 and H69AR inhibit 15*.
`N=c1c2c(-c3ccccc3)c(-c3ccccc3)oc2ncn1CCN1CCOCC1` gave Fibroblast inh 84, HCT116 PTEN-null 24, HCT116 bCat-KO 26, HUVEC inhibit 54 and H69AR inhibit 42.
Screening CCN(CC)c1ccc(N=Cc2ccccc2[N+](=O)[O-])cc1 returned HCT116 PTEN-null 53 and HCT116 bCat-KO 46.
`COc1ccc([N+](=O)[O-])cc1C1NN=C(c2ccccc2O)S1` (configuration not stated) gave Fibroblast inh 61, HCT116 PTEN-null 69, HCT116 bCat-KO 72, HUVEC inhibit 74 and H69AR inhibit 27*.
Screening COc1ccc(N2CC(C(=O)Nc3nnc(SCc4ccccn4)s3)CC2=O)cc1 (configuration not stated) returned HCT116 PTEN-null 97 and HCT116 bCat-KO 94.
For Cc1c(CCC(C)C)c(=O)n2c([nH]c3ccccc32)c1C#N the results were Fibroblast inh 90, HCT116 PTEN-null 76, HCT116 bCat-KO 81, HUVEC inhibit 74 and H69AR inhibit 31*.
`CCOC(=O)C1=C(Cn2cnc3ccccc32)NC(=O)NC1c1cc(C)ccc1C` (configuration not stated) gave Fibroblast inh 95, HCT116 PTEN-null 40, HCT116 bCat-KO 53, HUVEC inhibit 96 and H69AR inhibit 16*.
Screening CCn1c(C)nc([N+](=O)[O-])c1Sc1ccc(F)cc1 returned HCT116 PTEN-null 71 and HCT116 bCat-KO 76.
Cc1ccc2cccnc2c1NC(=S)NC(=O)c1ccccc1 was read as HCT116 PTEN-null 62 and HCT116 bCat-KO 47.
COc1cc(/C=C(/C(=O)c2cccs2)c2nc3ccccc3[nH]2)ccc1O was read as Fibroblast inh 11*, HCT116 PTEN-null 2.0*, HCT116 bCat-KO 3.8*, HUVEC inhibit 38 and H69AR inhibit 2.0*.
`O=C(Nc1ncnc2sc3c(c12)CCC3)c1ccco1` gave Fibroblast inh 88, HCT116 PTEN-null 97, HCT116 bCat-KO 100, HUVEC inhibit 92 and H69AR inhibit 89.
For Nc1nc(CN2CCC(Cc3ccccc3)CC2)nc(Nc2ccccc2)n1 the results were Fibroblast inh 67, HCT116 PTEN-null 69, HCT116 bCat-KO 56, HUVEC inhibit 60 and H69AR inhibit 30*.
Screening CC(=O)[C@@]1(O)CC[C@H]2[C@@H]3CCC4=CC(=O)CC[C@]4(C)[C@H]3[C@@H](O)C[C@@]21C returned Fibroblast inh 94, HCT116 PTEN-null 97, HCT116 bCat-KO 88, HUVEC inhibit 97 and H69AR inhibit 92.
For c1ccc2c(N3CCCCC3)nc(N3CCCCC3)nc2c1 the results were Fibroblast inh 95, HCT116 PTEN-null 51, HCT116 bCat-KO 58, HUVEC inhibit 77 and H69AR inhibit 54.
Screening COc1ccc(-c2noc(C)c2-c2ccc3ccccc3n2)c(O)c1 returned Fibroblast inh 78, HCT116 PTEN-null 71, HCT116 bCat-KO 67, HUVEC inhibit 71 and H69AR inhibit 26*.
`O=C(OC(c1ccccc1)c1nccc2ccccc12)c1cc([N+](=O)[O-])cc([N+](=O)[O-])c1` (configuration not stated) gave HCT116 PTEN-null 73 and HCT116 bCat-KO 89.
Screening CCn1ncc(CNC(=O)C2(C)CC2(Cl)Cl)c1C (configuration not stated) returned HCT116 PTEN-null 102 and HCT116 bCat-KO 91.
CCCCC(=O)O[C@H]1CC[C@H]2[C@@H]3CCc4cc(O)ccc4[C@H]3CC[C@]12C was read as Fibroblast inh 85, HCT116 PTEN-null 63, HCT116 bCat-KO 53, HUVEC inhibit 8.9* and H69AR inhibit 1.1*.
FC(F)(F)c1cccc(Oc2nc(-c3ccccc3)nnc2C(F)(F)F)c1 was read as HCT116 PTEN-null 96 and HCT116 bCat-KO 96.
For Cc1ccc(-c2nc3cc(Cl)ccc3o2)cc1 the results were Fibroblast inh 98, HCT116 PTEN-null 92, HCT116 bCat-KO 94, HUVEC inhibit 88 and H69AR inhibit 54.
Screening COc1ccc(C(C[N+](=O)[O-])c2c(-c3ccccc3)cc3ccccn23)cc1OC (configuration not stated) returned Fibroblast inh 66, HCT116 PTEN-null 49, HCT116 bCat-KO 41, HUVEC inhibit 81 and H69AR inhibit 26*.
For O=C(Nc1cccc(NC(=O)c2ccc(-c3ccc(Br)cc3)o2)c1)c1ccco1 the results were Fibroblast inh 70, HCT116 PTEN-null 36, HCT116 bCat-KO 39, HUVEC inhibit 54 and H69AR inhibit 35*.
For N#C/C(=C\c1ccc(Sc2nc3ccccc3[nH]2)o1)c1ccccc1 the results were Fibroblast inh 88, HCT116 PTEN-null 68, HCT116 bCat-KO 61, HUVEC inhibit 53 and H69AR inhibit 33*.

Compound activity deposited in PubChem BioAssay by SRMLSC.
